Reference: ChEMBL document CHEMBL4689842, “EUbOPEN Chemogenomics Library wave 1” (2021)
Where “and” joins values, the source holds several entries; their conditions need not be identical. Equal entries are not always repeated.

System: U2OS
Test: Multiplex assay against U2OS
Type: toxicity, cell-based
Settings: human
How it was run: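 Cells were classed with CellPathfinder machine-learning gating, first as Hoechst high-intensity objects or normal cells, then (normal cells) as healthy, pyknosed or fragmented nuclei, and finally (pyknosed cells) as mitotic or apoptotic. Staining of live cells at seeding used Hoechst33342, BioTracker Green Microtubule Cytoskeleton Dye, MitoTracker Red and Annexin V Alexa Fluor 680, with imaging on a CQ1 microscope at 37°C and 5% CO2 after compound addition. Tubulin, mitochondrial-mass and membrane-permeability phenotypes are per cents of healthy-nucleus cells.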

[1] = 12 h, 1 µM, compound concentration 1 uM, replicate 1
[2] = 12 h, 1 µM, compound concentration 1 uM, replicate 2
[3] = 12 h, 10 µM, compound concentration 10 uM, replicate 1
[4] = 12 h, 10 µM, compound concentration 10 uM, replicate 2
[5] = 24 h, 1 µM, compound concentration 1 uM, replicate 1
[6] = 24 h, 1 µM, compound concentration 1 uM, replicate 2
[7] = 24 h, 10 µM, compound concentration 10 uM, replicate 1
[8] = 24 h, 10 µM, compound concentration 10 uM, replicate 2
[9] = 48 h, 1 µM, compound concentration 1 uM, replicate 1
[10] = 48 h, 1 µM, compound concentration 1 uM, replicate 2
[11] = 48 h, 10 µM, compound concentration 10 uM, replicate 1
[12] = 48 h, 10 µM, compound concentration 10 uM, replicate 2

O=C(NCCCC1CCCCC1)c1ccc(CNC(=O)c2cnn(-c3ccccc3)c2C(F)(F)F)cc1 [SR-321]
Population Apoptotic (%) [1]: 37% [middle of 4 runs]
Population Healthy Nuclei (%) [1]: 74% and 91%
Population Hoechst High Intensity Objects (%) [1]: 6% and 9% and 5%
Population Membrane Permeable-Phenotype (%) [1]: 9% and 7%
Population Mitotic Cells (%) [1]: 66% [middle of 4 runs]
Population Normal (%) [1]: 93% and 90% and 94%
Population Pyknosed Nuclei (%) [1]: 14% and 13% and 7%
Population Tubulin-Different-Phenotype (%) [1]: 15% and 16% and 35%
Total Cell Count [1]: 181 [middle of 4 runs]
Population Healthy Nuclei (%) [2]: 89% and 53% and 83% and 88%
Population Hoechst High Intensity Objects (%) [2]: 8% and 21% and 7%
Population Membrane Permeable-Phenotype (%) [2]: 14% and 0% and 12%
Population Normal (%) [2]: 91% and 78% and 92%
Population Pyknosed Nuclei (%) [2]: 5% and 6%
Population Tubulin-Different-Phenotype (%) [2]: 20% and 26%
Total Cell Count [2]: 89 [middle of 4 runs]
Population Apoptotic (%) [3]: 40% and 31% and 41%
Population Fragmented Nuclei (%) [3]: 9% [middle of 4 runs]
Population Healthy Nuclei (%) [3]: 71% and 80% and 75% and 86%
Population Hoechst High Intensity Objects (%) [3]: 2% and 4% and 6%
Population Mitochondria Different-Phenotype (%) [3]: 24% and 25% and 20%
Population Mitotic Cells (%) [3]: 60% and 68% and 58%
Population Normal (%) [3]: 97% and 95% and 93%
Population Pyknosed Nuclei (%) [3]: 14% [middle of 4 runs]
Population Tubulin-Different-Phenotype (%) [3]: 15% [middle of 4 runs]
Total Cell Count [3]: 197 [middle of 4 runs]
Population Healthy Nuclei (%) [4]: 66% and 69%
Population Membrane Permeable-Phenotype (%) [4]: 5% and 0% and 11%
Population Mitotic Cells (%) [4]: 80% and 50% and 81% and 88%
Population Normal (%) [4]: 73% and 94% and 91% and 92%
Total Cell Count [4]: 117 [middle of 4 runs]
Population Apoptotic (%) [5]: 40% and 45% and 15%
Population Fragmented Nuclei (%) [5]: 8% [middle of 4 runs]
Population Healthy Nuclei (%) [5]: 85% and 81% and 79% and 91%
Population Membrane Permeable-Phenotype (%) [5]: 8% and 5% and 10%
Population Mitotic Cells (%) [5]: 60% and 54% and 84%
Population Normal (%) [5]: 94% and 96% and 98%
Population Pyknosed Nuclei (%) [5]: 7% and 9% and 8%
Population Tubulin-Different-Phenotype (%) [5]: 19% [middle of 4 runs]
Total Cell Count [5]: 233 [middle of 4 runs]
Population Healthy Nuclei (%) [6]: 66% and 82% and 74% and 94%
Population Membrane Permeable-Phenotype (%) [6]: 4% and 3% and 0% and 7%
Population Mitochondria Different-Phenotype (%) [6]: 19% [middle of 4 runs]
Population Mitotic Cells (%) [6]: 100% and 40%
Population Normal (%) [6]: 85% and 95% and 89% and 97%
Population Tubulin-Different-Phenotype (%) [6]: 30% and 22%
Total Cell Count [6]: 88 [middle of 4 runs]
Population Apoptotic (%) [7]: 44% and 36% and 21%
Population Healthy Nuclei (%) [7]: 71% and 75% and 74% and 89%
Population Hoechst High Intensity Objects (%) [7]: 2% and 4%
Population Membrane Permeable-Phenotype (%) [7]: 5% [middle of 4 runs]
Population Mitochondria Different-Phenotype (%) [7]: 19% and 17%
Population Mitotic Cells (%) [7]: 55% and 63% and 78%
Population Normal (%) [7]: 97% and 95%
Population Pyknosed Nuclei (%) [7]: 15% and 16% and 6%
Population Tubulin-Different-Phenotype (%) [7]: 12% [middle of 4 runs]
Total Cell Count [7]: 232 [middle of 4 runs]
Population Healthy Nuclei (%) [8]: 67% and 65% and 86%
Population Mitotic Cells (%) [8]: 50% and 66% and 88%
Population Normal (%) [8]: 93% and 81% and 92% and 96%
Population Pyknosed Nuclei (%) [8]: 11% and 14%
Total Cell Count [8]: 124 [middle of 4 runs]
Population Apoptotic (%) [9]: 33% and 45% and 47%
Population Fragmented Nuclei (%) [9]: 5% and 9%
Population Healthy Nuclei (%) [9]: 88% and 86%
Population Hoechst High Intensity Objects (%) [9]: 1%
Population Membrane Permeable-Phenotype (%) [9]: 2%
Population Mitochondria Different-Phenotype (%) [9]: 11% and 8%
Population Mitotic Cells (%) [9]: 66% and 54% and 52%
Population Normal (%) [9]: 98%
Population Pyknosed Nuclei (%) [9]: 7%
Population Tubulin-Different-Phenotype (%) [9]: 23% and 19%
Total Cell Count [9]: 217 and 382 and 367
Population Fragmented Nuclei (%) [10]: 4% and 7% and 6%
Population Healthy Nuclei (%) [10]: 85% and 87%
Population Hoechst High Intensity Objects (%) [10]: 6% and 3% and 8%
Population Membrane Permeable-Phenotype (%) [10]: 6% and 5% and 4%
Population Mitochondria Different-Phenotype (%) [10]: 18% and 10% and 15%
Population Normal (%) [10]: 93% and 96% and 92%
Population Pyknosed Nuclei (%) [10]: 10% and 4% and 6%
Population Tubulin-Different-Phenotype (%) [10]: 42% and 18% and 27%
Total Cell Count [10]: 118 and 104 and 109
Population Apoptotic (%) [11]: 50% and 43% and 45%
Population Fragmented Nuclei (%) [11]: 9% and 10% and 8%
Population Healthy Nuclei (%) [11]: 72% and 74% and 78%
Population Hoechst High Intensity Objects (%) [11]: 3% and 2%
Population Membrane Permeable-Phenotype (%) [11]: 3% and 2%
Population Mitochondria Different-Phenotype (%) [11]: 16% and 11% and 7%
Population Mitotic Cells (%) [11]: 49% and 56% and 54%
Population Normal (%) [11]: 96% and 97%
Population Pyknosed Nuclei (%) [11]: 18% and 14% and 13%
Population Tubulin-Different-Phenotype (%) [11]: 10% and 4% and 12%
Total Cell Count [11]: 425 and 284 and 300
Population Apoptotic (%) [12]: 61% and 60% and 57%
Population Fragmented Nuclei (%) [12]: 18% and 16% and 20%
Population Healthy Nuclei (%) [12]: 61% and 77% and 62%
Population Membrane Permeable-Phenotype (%) [12]: 12% and 6% and 5%
Population Mitochondria Different-Phenotype (%) [12]: 24% and 22% and 17%
Population Mitotic Cells (%) [12]: 38% and 40% and 42%
Population Normal (%) [12]: 82% and 94% and 91%
Population Tubulin-Different-Phenotype (%) [12]: 16% and 15% and 17%
Total Cell Count [12]: 125 and 91 and 127

Cc1nc(-c2cn3c(n2)-c2ccc(-c4cnn(C(C)(C)C(N)=O)c4)cc2OCC3)n(C(C)C)n1 [TASELISIB]
Population Apoptotic (%) [1]: 54%
Population Fragmented Nuclei (%) [1]: 3%
Population Healthy Nuclei (%) [1]: 84%
Population Hoechst High Intensity Objects (%) [1]: 2%
Population Membrane Permeable-Phenotype (%) [1]: 16%
Population Mitochondria Different-Phenotype (%) [1]: 10%
Population Mitotic Cells (%) [1]: 45%
Population Normal (%) [1]: 97%
Population Pyknosed Nuclei (%) [1]: 11%
Population Tubulin-Different-Phenotype (%) [1]: 9%
Total Cell Count [1]: 181
Population Apoptotic (%) [2]: 16%
Population Fragmented Nuclei (%) [2]: 12%
Population Healthy Nuclei (%) [2]: 77%
Population Hoechst High Intensity Objects (%) [2]: 12%
Population Membrane Permeable-Phenotype (%) [2]: 27%
Population Mitochondria Different-Phenotype (%) [2]: 20%
Population Mitotic Cells (%) [2]: 83%
Population Normal (%) [2]: 87%
Population Pyknosed Nuclei (%) [2]: 9%
Population Tubulin-Different-Phenotype (%) [2]: 25%
Total Cell Count [2]: 89
Population Apoptotic (%) [3]: 44%
Population Fragmented Nuclei (%) [3]: 5%
Population Healthy Nuclei (%) [3]: 89%
Population Hoechst High Intensity Objects (%) [3]: 2%
Population Membrane Permeable-Phenotype (%) [3]: 12%
Population Mitochondria Different-Phenotype (%) [3]: 19%
Population Mitotic Cells (%) [3]: 55%
Population Normal (%) [3]: 97%
Population Pyknosed Nuclei (%) [3]: 5%
Population Tubulin-Different-Phenotype (%) [3]: 24%
Total Cell Count [3]: 166
Population Apoptotic (%) [4]: 55%
Population Fragmented Nuclei (%) [4]: 9%
Population Healthy Nuclei (%) [4]: 78%
Population Hoechst High Intensity Objects (%) [4]: 16%
Population Membrane Permeable-Phenotype (%) [4]: 18%
Population Mitochondria Different-Phenotype (%) [4]: 12%
Population Mitotic Cells (%) [4]: 44%
Population Normal (%) [4]: 83%
Population Pyknosed Nuclei (%) [4]: 12%
Population Tubulin-Different-Phenotype (%) [4]: 12%
Total Cell Count [4]: 65
Population Apoptotic (%) [5]: 40%
Population Fragmented Nuclei (%) [5]: 6%
Population Healthy Nuclei (%) [5]: 80%
Population Hoechst High Intensity Objects (%) [5]: 4%
Population Membrane Permeable-Phenotype (%) [5]: 15%
Population Mitotic Cells (%) [5]: 59%
Population Normal (%) [5]: 95%
Population Pyknosed Nuclei (%) [5]: 13%
Population Tubulin-Different-Phenotype (%) [5]: 12%
Total Cell Count [5]: 240
Population Apoptotic (%) [6]: 27%
Population Fragmented Nuclei (%) [6]: 20%
Population Healthy Nuclei (%) [6]: 64%
Population Hoechst High Intensity Objects (%) [6]: 6%
Population Membrane Permeable-Phenotype (%) [6]: 21%
Population Mitochondria Different-Phenotype (%) [6]: 6%
Population Mitotic Cells (%) [6]: 72%
Population Normal (%) [6]: 93%
Population Pyknosed Nuclei (%) [6]: 15%
Population Tubulin-Different-Phenotype (%) [6]: 29%
Total Cell Count [6]: 91
Population Apoptotic (%) [7]: 27%
Population Healthy Nuclei (%) [7]: 91%
Population Hoechst High Intensity Objects (%) [7]: 1%
Population Mitochondria Different-Phenotype (%) [7]: 11%
Population Mitotic Cells (%) [7]: 72%
Population Normal (%) [7]: 98%
Population Pyknosed Nuclei (%) [7]: 4%
Population Tubulin-Different-Phenotype (%) [7]: 26%
Total Cell Count [7]: 168
Population Apoptotic (%) [8]: 60%
Population Fragmented Nuclei (%) [8]: 4%
Population Healthy Nuclei (%) [8]: 83%
Population Hoechst High Intensity Objects (%) [8]: 4%
Population Membrane Permeable-Phenotype (%) [8]: 13%
Population Mitochondria Different-Phenotype (%) [8]: 15%
Population Mitotic Cells (%) [8]: 40%
Population Normal (%) [8]: 95%
Population Pyknosed Nuclei (%) [8]: 11%
Population Tubulin-Different-Phenotype (%) [8]: 20%
Total Cell Count [8]: 67
